A selection: hits, their analogues and other compounds. The true share with any hit is near 0.98%.
ERAP1 inh: inhibitors of human ERAP1 aminopeptidase; Q9NZ08; AID 652197; recombinant ERAP1, Leu-AMC fluorescence, 60 min; inhibition, % at 10.7 µM; 0.15% of 340,000 active;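 active means mean replicate inhibition of at least 30%, or all replicates individually reaching that 30% level; inactive means mean below 30% and not every replicate reaching it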;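 further: 0% = neutral control wells and 100% = L-leucinethiol positive control wells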
S100A4 inh HTS: S100A4-myosin IIA interaction inhibition; P26447; S100A4/TAMRA-MyoIIA peptide fluorescence polarization; inhibition, % at 10.7 µM; 0.14% of 360,000 active;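 active means mean inhibition of at least 70% across replicates, with every replicate also reaching that level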
Target sequence (P26447 whole entry, looked up): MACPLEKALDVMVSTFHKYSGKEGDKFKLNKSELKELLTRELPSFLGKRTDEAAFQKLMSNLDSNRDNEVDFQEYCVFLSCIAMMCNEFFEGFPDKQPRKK
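Test system: S100A4 monomer protein; Medium: HEPES pH 7.2 with CaCl2, KCl, NaCl, DTT, Triton; Probe or stimulus: TAMRA-labelled myosin IIA heavy-chain peptide probe, 5 nM; Doses: one dose per compound; Times: polarization read 5 min after assay mix addition, stable 5–60 min; Benchmarks: neutral control DMSO, positive control TFP.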
Rtt109 Vps75: inhibitors of Candida albicans Rtt109/Vps75 histone acetyltransferase | Q5AAJ8 | inhibition, % at 34.9 µM | purified Rtt109/Vps75, ThioGlo CoA-SH fluorescence, 4 h | 0.16% of 330,000 active;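 active means inhibition of at least 50% in every replicate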
Target sequence (Q5AAJ8 whole entry, looked up): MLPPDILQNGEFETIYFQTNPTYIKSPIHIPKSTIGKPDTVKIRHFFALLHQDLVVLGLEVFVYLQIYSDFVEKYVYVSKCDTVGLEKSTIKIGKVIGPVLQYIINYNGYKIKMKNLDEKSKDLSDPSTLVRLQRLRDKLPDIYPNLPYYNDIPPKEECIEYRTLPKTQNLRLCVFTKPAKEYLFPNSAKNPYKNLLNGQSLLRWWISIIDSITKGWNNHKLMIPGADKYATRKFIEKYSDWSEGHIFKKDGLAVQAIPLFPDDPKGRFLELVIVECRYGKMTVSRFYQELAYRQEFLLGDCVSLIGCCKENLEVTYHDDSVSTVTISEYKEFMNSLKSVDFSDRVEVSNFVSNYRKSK
PGC1a acetyl inh: PGC1a acetylation modulation, inhibitor mode; U2OS PGC1a acetylation, AlphaScreen anti-acetyl-lysine; with virally co-expressed GCN5 acetyltransferase; inhibition, % at 15.6 µM; 0.17% of 350,000 active; AID 651687;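 active means every replicate shows inhibition of at least 40%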;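 further: 0% = neutral control wells and 100% = positive control wells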
Statin myotox sup: protects C2C12 myotubes from simvastatin toxicity; rescue of ATP level, % at 7.49 µM; 0.78% of 330,000 active; ATP luminescence, 48 h; scaled: DMSO 0, geranylgeraniol control 100;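 active means mean ATP rescue above about 67%, or every replicate alone reaching that limit, limit read from the data, passing the limit was not always enough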;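 further: myotubes were challenged with 10 µM simvastatin during compound exposure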
* marks the source's active call; other numbers are inactive results; ? = inconclusive; · = not tested or not shown; + = active, no number; ! = not confirmed by another sample.

SMILES	ERAP1 inh	S100A4 inh HTS	Rtt109 Vps75	PGC1a acetyl inh	Statin myotox sup
O=C(CCCCn1c(=O)c2ccccc2n(CC(=O)NC2CCCC2)c1=O)NC1CCCC1	·	·	0.9	-12.5	80.6*
CC(=O)N1c2ccc(S(=O)(=O)N3CCC(C(=O)Nc4ncccc4C)CC3)cc2CC1C (stereo not drawn)	-0.4	86.0*	0.2	-5.3	25.2
O=C(C[C@@H]1CC[C@H]2[C@@H](COC[C@@H](O)CN2CCC(F)(F)F)O1)NCc1ccc(Oc2ccccc2)cc1	·	·	·	-0.6	17.6
COCC(=O)Nc1ccc2c(c1)[C@H]1C[C@H](CC(=O)N3CCCCC3)O[C@@H](CO)[C@H]1O2	·	·	·	0.6	-0.3
COc1ccc(N(Cc2cc3ccccc3[nH]c2=O)S(=O)(=O)c2ccc(C)cc2)cc1	-2.3	2.7	-2.2	0.6	26.2
Cc1ccc(SC(C)C(=O)NCc2ccncc2)cc1 (stereo not drawn)	81.6*	-3.7	-1.7	5.6	8.5
COCC#Cc1ccc2c(c1)O[C@@H](CN(C)C(=O)C1CC1)[C@H](C)CN([C@H](C)CO)S2(=O)=O	-0.2	-10.6	·	-0.3	-7.3
CO[C@@H]1CN(C)C(=O)c2ccc(NC(C)=O)cc2OC[C@@H](C)N(C(=O)c2cccnc2)C[C@H]1C	1.5	1.3	·	1.7	7.8
CCOC(=O)C1=C(C)N=c2s/c(=C\c3cccc(OCC(=O)O)c3)c(=O)n2C1c1ccccc1OC (stereo not drawn)	3.0	-0.6	-3.0	54.9*	4.8
CN1CCc2c(sc(NC(=O)C3COc4ccccc4O3)c2C(N)=O)C1 (stereo not drawn)	-0.6	105.6*	20.1	1.1	-3.2
CCCCc1c(O)nc(SCC(=O)NCC2CCCO2)[nH]c1=O (stereo not drawn)	·	·	15.6	-0.5	93.6*
COc1cccc(CNC(=O)CCC2CCCN(C(=O)C3=CC(=O)CC(C)(C)O3)C2)c1 (stereo not drawn)	5.7	-3.0	3.8	8.3	79.2*
CSc1cccc(NC(=O)CCCNC(=O)c2ccc(Cl)cc2)c1	51.1*	-5.0	-7.8	·	34.4
O=C(Nc1ccc(O)c(-c2nc3ccccc3s2)c1)c1cccs1	1.0	0.2	0.8	·	·
CCOC(=O)c1c(C)n(-c2ccc(C)cc2)c2ccc(OCC(O)CNCCCO)cc12 (stereo not drawn)	1.9	-1.5	67.4*	-12.7	·
CCOC(=O)c1c(C)n(C)c2ccc(OCC(O)CNC(CC)CO)cc12 (stereo not drawn)	·	·	?	39.3	·
COc1ccc(NC(=O)CSc2nnc(-c3ccccc3)n2N)cc1	·	·	59.4*	2.3	0.4
COc1ccc(N=C2S/C(=C\c3cc(C)n(C)c3C)C(=O)N2CC(C)C)cc1	·	·	-0.7	-9.8	156.2*
C[C@H](CO)N1C[C@H](C)[C@@H](CN(C)Cc2ccccc2)Oc2ccc(NC(=O)CCC(F)(F)F)cc2C1=O	-1.2	12.6	·	-4.9	-12.3
CCN(c1ccc(OC)cc1)S(=O)(=O)c1nnc(NC(=O)COc2ccc(C)cc2)s1	1.4	-18.7	56.6*	10.6	1.1
O=C1NC2(CCCCCC2)Cc2ccccc21	0.8	6.7	4.5	-12.6	11.6
Cc1c(C(=O)N2CCc3ccccc32)oc2c1C(=O)CC(C)(C)C2	·	·	-21.2	-3.7	112.1*
CC1CCc2sc3nc(NCc4ccco4)n4ncnc4c3c2C1 (stereo not drawn)	·	·	5.5	-5.7	16.5
Cc1noc(C)c1COc1cccc(C(=O)Nc2ccccc2)c1	-0.4	-6.9	2.3	-15.0	0.6
O=C(CN1C(=O)C2(OCCO2)c2cc(Br)ccc21)NO	34.3*	-3.9	-6.5	·	·
COc1cccc2c1C(=O)c1c(O)c3c(c(O)c1C2=O)C[C@](O)(C(C)=O)C[C@H]3O[C@@H]1C[C@@H](N)[C@@H](O)[C@@H](C)O1	19.5	+	?	·	-150.9
Cc1ccc(S(=O)(=O)Nc2ccc3c(c2)C(=O)N([C@@H](C)CO)C[C@H](C)[C@@H](CN(C)C(=O)CCC(F)(F)F)OCCCC[C@@H](C)O3)cc1	2.6	-5.1	·	-1.1	·
O=C(Nc1ccccc1N1CCCCC1)c1cc(S(=O)(=O)N2CCOCC2)ccc1Cl	0.1	-9.5	3.0	·	·
Cn1c(-c2ccccc2)cc(=NNS(C)(=O)=O)c2cc(S(=O)(=O)O)ccc21	36.7*	-2.2	·	1.8	-0.3

Compound activity (PubChem BioAssay)
